Assay results from ChEMBL document CHEMBL4387703, “Lead optimization and biological evaluation of fragment-based cN-II inhibitors” (Eur J Med Chem, 2019).
The source made the active and inactive calls. No cut-off for these calls is given here.

target: T1, 5'-nucleotidase (Rattus norvegicus) (UniProt P21588); assay: Inhibition of purified rat liver 5'-nucleotidase using IMP as substrate assessed as reduction in substrate dephosphorylation at 2 to 6 mM
T1 sequence (whole entry): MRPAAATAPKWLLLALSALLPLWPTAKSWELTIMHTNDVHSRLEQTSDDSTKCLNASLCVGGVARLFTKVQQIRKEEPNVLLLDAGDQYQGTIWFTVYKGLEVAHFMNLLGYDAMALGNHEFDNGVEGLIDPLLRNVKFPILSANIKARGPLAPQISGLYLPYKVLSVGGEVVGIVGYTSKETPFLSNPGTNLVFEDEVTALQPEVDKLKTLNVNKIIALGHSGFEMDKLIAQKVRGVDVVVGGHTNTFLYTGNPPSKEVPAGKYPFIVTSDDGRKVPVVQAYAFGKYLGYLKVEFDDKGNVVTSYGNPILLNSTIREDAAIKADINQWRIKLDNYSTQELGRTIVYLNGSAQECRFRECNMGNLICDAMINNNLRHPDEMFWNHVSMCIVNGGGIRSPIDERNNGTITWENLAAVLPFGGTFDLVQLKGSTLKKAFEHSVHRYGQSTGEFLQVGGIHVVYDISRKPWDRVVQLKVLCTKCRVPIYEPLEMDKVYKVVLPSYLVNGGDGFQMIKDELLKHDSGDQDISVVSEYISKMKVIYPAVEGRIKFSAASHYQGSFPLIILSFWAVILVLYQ

inhibition	SMILES
50%	CC(C)CSC[C@H]1O[C@@H](n2cnc3c(N)ncnc32)[C@H](O)[C@@H]1O

target: 5'-nucleotidase (Homo sapiens) (UniProt P21589); assay: Inhibition of recombinant cN-II (unknown origin) assessed as reduction in inorganic phosphate production at 200 uM pre-incubated for 10 mins followed by addition of IMP as substrate and measured after 5 mins by malachite green based assay relative to control
How it was run: (§1)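 Purified recombinant cN-II (0.1 μM final) in 50 mM imidazole pH 6.5, 500 mM NaCl and 10 mM MgCl2 was preincubated on ice with compound for 10 min. IMP (50 μM, equimolar Mg) was then added for 5 min at 37 °C.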

Sequence of 5'-nucleotidase (Homo sapiens) (P21589 whole entry): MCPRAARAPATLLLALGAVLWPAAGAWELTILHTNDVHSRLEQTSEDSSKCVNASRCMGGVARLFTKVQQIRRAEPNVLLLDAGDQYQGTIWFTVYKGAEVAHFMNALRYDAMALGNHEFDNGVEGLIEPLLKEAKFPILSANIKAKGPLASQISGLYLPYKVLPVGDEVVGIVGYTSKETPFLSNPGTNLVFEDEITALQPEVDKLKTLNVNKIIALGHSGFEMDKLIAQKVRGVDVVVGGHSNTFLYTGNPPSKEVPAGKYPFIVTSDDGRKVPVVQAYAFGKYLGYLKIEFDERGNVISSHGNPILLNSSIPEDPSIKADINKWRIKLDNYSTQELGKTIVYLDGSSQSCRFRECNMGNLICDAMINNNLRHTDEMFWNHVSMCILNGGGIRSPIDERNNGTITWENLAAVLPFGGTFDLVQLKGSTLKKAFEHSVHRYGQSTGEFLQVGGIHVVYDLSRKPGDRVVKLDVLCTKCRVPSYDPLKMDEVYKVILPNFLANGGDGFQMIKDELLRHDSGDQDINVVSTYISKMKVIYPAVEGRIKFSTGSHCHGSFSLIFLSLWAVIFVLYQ

inhibition	SMILES
3%	CCOC(=O)Cn1cnc2c(N)ncnc21
75%	CCOP(=O)(O)Cn1cnc(-c2cccc(-c3cccc(C(=O)Nc4ncnc5nc[nH]c45)c3)c2)c1
62%	O=C(O)Cn1cnc2c(NC(=O)c3cccc(-c4ccccc4)c3)ncnc21
50%	O=C(Nc1ncnc2ncn(COCc3ccccc3)c12)c1cccc(-c2ccccc2)c1
49%	O=C(Nc1ncnc2nc[nH]c12)c1cccc(-c2cccc(-c3cn(CP(=O)(O)O)cn3)c2)c1
60%	O=C(Nc1ncnc2[nH]cnc12)c1cccc(-c2ccc(-c3nn[nH]n3)cc2)c1
27%	CCOC(=O)Cn1cnc2c(NC(=O)c3ccc(-c4ccccc4-c4nn[nH]n4)cc3)ncnc21
60%	CCOP(=O)(O)Cn1cnc(-c2cccc(-c3cccc(C(=O)Nc4ncnc5ncn(COCc6ccccc6)c45)c3)c2)c1
68%	O=C(Nc1ncnc2[nH]cnc12)c1cccc(-c2ccccc2)c1
52%	O=C(Nc1ncnc2ncn(Cc3ccccc3)c12)c1cccc(-c2ccccc2)c1
47%	CCOP(=O)(Cn1cnc2c(NC(=O)c3cccc(-c4ccccc4)c3)ncnc21)OCC
62%	CC(=O)OCCn1cnc2c(NC(=O)c3cccc(-c4ccccc4)c3)ncnc21
60%	CCOC(=O)Cn1cnc2c(NC(=O)c3cccc(-c4ccccc4)c3)ncnc21
57%	O=C(Nc1ncnc2c1ncn2Cc1ccccc1)c1cccc(-c2ccccc2)c1
10%	O=C(Nc1ncnc2[nH]cnc12)c1ccc(-c2ccccc2-c2nn[nH]n2)cc1
46%	O=C(Nc1ncnc2c1ncn2CCO)c1cccc(-c2ccccc2)c1
34%	O=C(Nc1ncnc2c1ncn2COCc1ccccc1)c1cccc(-c2ccccc2)c1
30%	O=C(Nc1ncnc2[nH]cnc12)c1ccccc1-c1ccc(-c2nn[nH]n2)cc1
50%	O=C(Nc1ncnc2[nH]cnc12)c1cccc(-c2cccc(-c3nn[nH]n3)c2)c1
27%	O=C(Nc1ncnc2[nH]cnc12)c1cccc(-c2ccccc2-c2nn[nH]n2)c1

target: 5'-nucleotidase (Homo sapiens) (UniProt P21589); assay: Inhibition of recombinant cN-II (unknown origin) assessed as reduction in inorganic phosphate production at 1 mM pre-incubated for 10 mins followed by addition of IMP as substrate and measured after 5 mins by malachite green based assay relative to control; how it was run: as §1

inhibition	SMILES
23%	Nc1ncnc2c1ncn2Cc1ccccc1
inactive	CC(=O)OCCn1cnc2c(N)ncnc21
inactive	Nc1ncnc2ncn(COCc3ccccc3)c12
13%	Nc1ncnc2c1ncn2COCc1ccccc1
26%	Nc1ncnc2ncn(Cc3ccccc3)c12

SMILES	inhibition
CCOP(=O)(Cn1cnc2c(N)ncnc21)OCC	inactive

target: T1, 5'-nucleotidase (Rattus norvegicus); assay: Inhibition of purified rat liver 5'-nucleotidase using IMP as substrate assessed as reduction in substrate dephosphorylation at 7 to 10 mM

inhibition	SMILES
50%	CC(C)CSC[C@H]1O[C@@H](n2cnc3c(=O)[nH]cnc32)[C@H](O)[C@@H]1O
